Measured values reported in ChEMBL document CHEMBL1932927, “Synthesis and evaluation of platelet aggregation inhibitory activity of some 3-phenyl-pyrroloquinazolinones” (Eur J Med Chem, 2012).
Calls of active or inactive are those of the source. The rule behind the calls is not given here.

How the values were obtained:
[1] = species on record: Homo sapiens; test: Inhibition of protein tyrosine kinase phosphorylation in human platelets at 2 uM by SDS/PAGE analysis
Procedure, shortened: (§1)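 Platelets at 300 × 10⁶ cells/mL in basal medium pretreated 3 min with 2 µM compound or DMSO, then left resting or stimulated with thrombin 40 mU/mL. Proteins run on 10% SDS/PAGE, blotted, probed with anti-phosphotyrosine PY20, detected by ECL. Actin immunoblot served as loading control. Four experiments.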

[2] = tested on: Platelet; test: Antiplatelet activity against human platelets assessed as inhibition of collagen-induced platelets aggregation at 8 uM pretreated 3 mins before compound addition by aggregometer analysis; assay type: functional, cell-based
Procedure, shortened: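 Washed platelets in basal buffer pH 7.4 (2-4 × 10⁸ cells/mL) preincubated 3 min with compound (8 µM) or DMSO, then stimulated with collagen […] (so in the source). Aggregation rate relative to vehicle control; means of 4 experiments ± S.E.M.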

[3] = (§2) Antiplatelet activity against human platelets assessed as inhibition of thrombin-induced platelets aggregation pretreated 3 mins before compound addition by aggregometer analysis; assay type: functional, cell-based; conditions: Platelet
Procedure, shortened: (§3)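 Platelets isolated by differential centrifugation and resuspended in Tris/Hepes basal buffer pH 7.4. Exposed to compound or DMSO vehicle for 3 min, then thrombin 40 mU/mL added. Initial aggregation rate (velocity) recorded from aggregation traces. Means of four separate determinations ± S.E.M.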

[4] = tested on: Platelet; test: as §2; assay type: functional, cell-based; procedure, shortened: as §3
[5] = tested on: Platelet; test: Increase in thrombin-indcued cytosolic calcium level in human platelets at 2 uM treated 1 min before thrombin challenge using fluorescent probe fura 2 by fluorescence assay; assay type: functional, cell-based
Procedure, shortened: (§4)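 Fura 2-loaded platelets in stirred thermostated cuvette; excitation 340/385 nm, emission 505 nm. Compound (2 µM) or DMSO added, thrombin 40 mU/mL given 1 min or 3 min later. Also run with 0.5 mM EGTA added 1 min before compound. Traces representative of three experiments.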

[6] = tested on: Platelet; test: Decrease in thrombin-indcued cytosolic calcium level in human platelets at 2 uM treated 3 mins before thrombin challenge using fluorescent probe fura 2 by fluorescence assay; assay type: functional, cell-based; procedure, shortened: as §4
[7] = tested on: Platelet; test: Antiplatelet activity against human platelets assessed as inhibition of phorbol-ester-induced platelets aggregation at 2 to 8 uM pretreated 3 mins before compound addition by aggregometer analysis; assay type: functional, cell-based
Procedure, shortened: (§5)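 Washed platelets (ACD/apyrase/prostacyclin, differential centrifugation, resuspended in Tris/Hepes basal buffer pH 7.4, 2-4 × 10⁸ cells/mL) preincubated 3 min with test agent or DMSO. Then 20 nM PMA or ionomycin added. Maximal aggregation rate after agonist taken as 100% without compound. Means of 4 experiments ± S.E.M.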

[8] = Toxicity in human platelet assessed as cell viability at 4 uM after 4 to 6 hrs by alamar blue method; assay type: cell-based
Procedure, shortened: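 Platelet suspensions with 1 mM NaHCO3 and 0.2% BSA kept at 37 °C under 5% CO₂ with compound for 4-6 h. Viability read fluorimetrically by Alamar Blue reduction.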

[9] = Toxicity in human platelets assessed as LDH release at 4 uM after 1 hr; assay type: cell-based; conditions: platelet
Procedure, shortened: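 Platelets (2 × 10⁸ cells/mL) incubated 1 h at 37 °C with compound, then centrifuged 3 min at 3000 g. Supernatant LDH measured with 5 mM NADH and 50 mM pyruvate as OD decrease at 340 nm. Total LDH determined after 0.1% Triton X-100 lysis.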

[10] = tested on: Platelet; test: Antiplatelet activity against human platelets assessed as inhibition of Ca2+-ionophore ionomycin-induced platelets aggregation at 2 to 8 uM pretreated 3 mins before compound addition by aggregometer analysis; assay type: functional, cell-based; procedure, shortened: as §5
[11] = species on record: Homo sapiens; test: Inhibition of protein tyrosine kinase phosphorylation in thrombin-stimulated human platelets at 2 uM treated 3 mins before thrombin challenge by SDS/PAGE analysis; procedure, shortened: as §1
[12] = tested on: Platelet; test: Antiplatelet activity against human platelets assessed as inhibition of thrombin-induced platelets aggregation at >4 uM pretreated 3 mins before compound addition by aggregometer analysis; assay type: functional, cell-based
[13] = tested on: Platelet; test: Antiplatelet activity against human platelets assessed as inhibition of thrombin-induced platelets aggregation at 8 uM pretreated 3 mins before compound addition by aggregometer analysis; assay type: functional, cell-based; procedure, shortened: as §3
[14] = tested on: Platelet; test: Increase in cytosolic calcium level in human platelets at 2 uM using fluorescent probe fura 2 by fluorescence assay; assay type: functional, cell-based
Procedure, shortened: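 Cytosolic Ca²⁺ monitored with fura 2 (excitation 340/385 nm, emission 505 nm) in stirred thermostated cuvette after 2 µM compound addition alone, versus DMSO vehicle. Representative of three experiments.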

## O=c1[nH]c(-c2ccccc2)nc2ccc3[nH]ccc3c12
[1]
  inhibition: inactive
[2]
  inhibition: Active
[3]
  IC50: 1790 nM
[4]
  inhibition: Dose-dependent effect
[5]
  Activity: Active
[6]
  Activity: Active
[7]
  inhibition: Active
[8]
  Activity: Toxic
[9]
  Activity: Non-toxic
[10]
  inhibition: Active
[11]
  inhibition: Active
[12]
  inhibition: Active
[13]
  inhibition: Active
[14]
  Activity: Active

## O=c1[nH]c(-c2ccccc2)nc2ccc3c(ccn3CC3CC3)c12
[2]
  inhibition: Active
[13]
  inhibition: Active

## CCn1ccc2c3[nH]cc(-c4ccccc4)c(=O)c3ccc21
[2]
  inhibition: Active
[13]
  inhibition: Active

## CCn1ccc2c3c(=O)[nH]c(-c4ccc(OC)cc4)nc3ccc21
[2]
  inhibition: Active
[13]
  inhibition: Active

## O=c1c(-c2ccccc2)c[nH]c2ccc3[nH]ccc3c12
[2]
  inhibition: Active
[13]
  inhibition: Active

## O=c1c(-c2ccccc2)c[nH]c2c1ccc1[nH]ccc12
[2]
  inhibition: Active
[13]
  inhibition: Active

## CCn1ccc2c3c(=O)c(-c4ccccc4)c[nH]c3ccc21
[2]
  inhibition: Active
[13]
  inhibition: Active

## CCn1ccc2c3c(=O)[nH]c(-c4ccccc4)nc3ccc21
[2]
  inhibition: Active
[13]
  inhibition: Active
